ChEMBL document CHEMBL1142258, “Discovery of a series of aminopiperidines as novel iNOS inhibitors” (Bioorg Med Chem Lett, 2008)

Legend:
[1] = biological target: T1, Nitric oxide synthase 3 (Homo sapiens) (UniProt P29474); test: Inhibition of human eNOS expressed in insect SF9 cells at 10 uM after 1 hr
T1 sequence (whole entry): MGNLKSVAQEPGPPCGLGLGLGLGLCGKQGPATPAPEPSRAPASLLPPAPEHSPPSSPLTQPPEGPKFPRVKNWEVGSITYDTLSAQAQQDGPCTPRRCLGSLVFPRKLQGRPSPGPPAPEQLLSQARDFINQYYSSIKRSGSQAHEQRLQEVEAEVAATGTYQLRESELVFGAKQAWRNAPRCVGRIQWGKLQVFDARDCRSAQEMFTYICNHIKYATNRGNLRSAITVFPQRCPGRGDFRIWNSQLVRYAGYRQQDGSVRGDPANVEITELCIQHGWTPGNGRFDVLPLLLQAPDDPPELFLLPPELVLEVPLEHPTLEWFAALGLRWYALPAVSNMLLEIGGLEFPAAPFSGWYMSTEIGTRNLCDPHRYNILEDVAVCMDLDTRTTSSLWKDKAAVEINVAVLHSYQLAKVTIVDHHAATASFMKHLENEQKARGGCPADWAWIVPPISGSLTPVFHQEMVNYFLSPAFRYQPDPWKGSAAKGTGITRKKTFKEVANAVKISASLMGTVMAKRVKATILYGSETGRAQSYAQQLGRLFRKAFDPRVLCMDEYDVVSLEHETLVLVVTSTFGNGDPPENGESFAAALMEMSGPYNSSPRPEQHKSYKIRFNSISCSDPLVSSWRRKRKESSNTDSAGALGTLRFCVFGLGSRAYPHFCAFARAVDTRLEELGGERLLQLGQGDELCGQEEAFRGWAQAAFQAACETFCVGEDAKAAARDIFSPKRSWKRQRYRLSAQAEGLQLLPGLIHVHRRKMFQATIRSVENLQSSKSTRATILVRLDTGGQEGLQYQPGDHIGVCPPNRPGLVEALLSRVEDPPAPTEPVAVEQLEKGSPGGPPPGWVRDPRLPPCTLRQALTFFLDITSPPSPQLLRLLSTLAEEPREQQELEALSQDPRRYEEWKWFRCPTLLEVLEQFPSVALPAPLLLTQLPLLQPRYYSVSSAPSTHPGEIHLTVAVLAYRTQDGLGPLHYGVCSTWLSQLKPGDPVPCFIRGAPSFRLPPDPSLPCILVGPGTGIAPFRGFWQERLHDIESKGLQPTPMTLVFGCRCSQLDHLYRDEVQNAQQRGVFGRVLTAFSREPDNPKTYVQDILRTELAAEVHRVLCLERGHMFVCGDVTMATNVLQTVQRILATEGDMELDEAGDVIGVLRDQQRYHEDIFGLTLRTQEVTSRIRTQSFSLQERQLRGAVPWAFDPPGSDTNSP

[2] = biological target: T2, Nitric oxide synthase 3 (Homo sapiens, UniProt P29474); test: Inhibition of human eNOS expressed in insect SF9 cells after 1 hr
T2 sequence (P29474 whole entry): T1 sequence (whole entry)
Procedure, shortened: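 Human recombinant eNOS from SF9 cells, tested at eight concentrations. Conditions: 10 nM [3H]arginine with NADP+/G6P/G6PDH, MgCl2, FAD, FMN, BH4, plus 25 nM calmodulin, 0.5 mM CaCl2 and 3.5 mM glutathione, in 50 mM Hepes for 1 h at 37 °C. Citrulline was resin-separated and counted, with AMT background. IC50 from one-site fit, geometric mean of ≥3 runs.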

[3] = biological target: T3, Nitric oxide synthase, inducible (Homo sapiens, UniProt P35228); test: Inhibition of human iNOS expressed in human DLD1 cells after 1 hr; format: cell-based, DLD-1
Procedure, shortened: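 Human iNOS endogenously expressed in DLD-1 cells, eight compound concentrations. Incubated 1 h at 37 °C in 50 mM Hepes with 10 nM [3H]arginine, [14C]citrulline internal standard, β-NADP+, G6P, MgCl2, G6P dehydrogenase, FAD, FMN and BH4. [3H]citrulline was separated on cation-exchange resin and counted; AMT defined background.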

[4] = biological target: T4, Nitric oxide synthase 1 (Homo sapiens, UniProt P29475); test: Inhibition of human nNOS expressed in insect SF9 cells after 1 hr
[5] = species on record: Homo sapiens; test: Selectivity for human eNOS to human iNOS
Procedure, shortened: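 Ratio of eNOS IC50 to iNOS IC50, both from [3H]arginine→[3H]citrulline conversion. iNOS was endogenous to DLD-1 cells; eNOS was human recombinant expressed in SF9 cells. Each used 10 nM [3H]arginine with NADP+/G6P/FAD/FMN/BH4 cofactors in 50 mM Hepes for 1 h at 37 °C. The eNOS reaction also had calmodulin, CaCl2 and glutathione. Citrulline was separated by cation exchange and counted. IC50s came from eight concentrations, as geometric means of ≥3 runs.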

[6] = biological target: T3, Nitric oxide synthase, inducible; test: Inhibition of cytokine-induced iNOS activity in human DLD1 cells after 24 hrs; format: cell-based, DLD-1
Procedure, shortened: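 DLD-1 cells were seeded 3 days ahead, then given fresh medium with 20 ng/mL IFNγ, 4 ng/mL TNFα, 2 ng/mL IL1β and 1 mM L-arginine. Compound titrations in 50 mM Hepes pH 7.4 were added at eight concentrations for 24 h at 37 °C, 5% CO2. Nitrite was read with Griess reagent at 540 nm.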

[7] = biological target: T3, Nitric oxide synthase, inducible; test: Inhibition of cytokine-induced iNOS activity in human DLD1 cells at 10 uM after 24 hrs; format: cell-based; conditions: DLD-1
[8] = biological target: T4, Nitric oxide synthase 1; test: Inhibition of human nNOS expressed in insect SF9 cells at 10 uM after 1 hr
Procedure, shortened: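 Human recombinant nNOS expressed in SF9 cells, incubated with test compound, 10 nM [3H]arginine and [14C]citrulline (80–120 nM) internal standard in 50 mM Hepes for 1 h at 37 °C. Cofactors were β-NADP+, G6P, MgCl2, G6P dehydrogenase, FAD, FMN, BH4, 25 nM calmodulin, 0.5 mM CaCl2 and 3.5 mM glutathione. After MES stop and cation-exchange filtration, [3H]citrulline was counted; background came from 10 µM AMT.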

[9] = biological target: T3, Nitric oxide synthase, inducible; test: Inhibition of human iNOS expressed in human DLD1 cells at 10 uM after 1 hr; format: cell-based; conditions: DLD-1

T4 sequence (P29475 whole entry): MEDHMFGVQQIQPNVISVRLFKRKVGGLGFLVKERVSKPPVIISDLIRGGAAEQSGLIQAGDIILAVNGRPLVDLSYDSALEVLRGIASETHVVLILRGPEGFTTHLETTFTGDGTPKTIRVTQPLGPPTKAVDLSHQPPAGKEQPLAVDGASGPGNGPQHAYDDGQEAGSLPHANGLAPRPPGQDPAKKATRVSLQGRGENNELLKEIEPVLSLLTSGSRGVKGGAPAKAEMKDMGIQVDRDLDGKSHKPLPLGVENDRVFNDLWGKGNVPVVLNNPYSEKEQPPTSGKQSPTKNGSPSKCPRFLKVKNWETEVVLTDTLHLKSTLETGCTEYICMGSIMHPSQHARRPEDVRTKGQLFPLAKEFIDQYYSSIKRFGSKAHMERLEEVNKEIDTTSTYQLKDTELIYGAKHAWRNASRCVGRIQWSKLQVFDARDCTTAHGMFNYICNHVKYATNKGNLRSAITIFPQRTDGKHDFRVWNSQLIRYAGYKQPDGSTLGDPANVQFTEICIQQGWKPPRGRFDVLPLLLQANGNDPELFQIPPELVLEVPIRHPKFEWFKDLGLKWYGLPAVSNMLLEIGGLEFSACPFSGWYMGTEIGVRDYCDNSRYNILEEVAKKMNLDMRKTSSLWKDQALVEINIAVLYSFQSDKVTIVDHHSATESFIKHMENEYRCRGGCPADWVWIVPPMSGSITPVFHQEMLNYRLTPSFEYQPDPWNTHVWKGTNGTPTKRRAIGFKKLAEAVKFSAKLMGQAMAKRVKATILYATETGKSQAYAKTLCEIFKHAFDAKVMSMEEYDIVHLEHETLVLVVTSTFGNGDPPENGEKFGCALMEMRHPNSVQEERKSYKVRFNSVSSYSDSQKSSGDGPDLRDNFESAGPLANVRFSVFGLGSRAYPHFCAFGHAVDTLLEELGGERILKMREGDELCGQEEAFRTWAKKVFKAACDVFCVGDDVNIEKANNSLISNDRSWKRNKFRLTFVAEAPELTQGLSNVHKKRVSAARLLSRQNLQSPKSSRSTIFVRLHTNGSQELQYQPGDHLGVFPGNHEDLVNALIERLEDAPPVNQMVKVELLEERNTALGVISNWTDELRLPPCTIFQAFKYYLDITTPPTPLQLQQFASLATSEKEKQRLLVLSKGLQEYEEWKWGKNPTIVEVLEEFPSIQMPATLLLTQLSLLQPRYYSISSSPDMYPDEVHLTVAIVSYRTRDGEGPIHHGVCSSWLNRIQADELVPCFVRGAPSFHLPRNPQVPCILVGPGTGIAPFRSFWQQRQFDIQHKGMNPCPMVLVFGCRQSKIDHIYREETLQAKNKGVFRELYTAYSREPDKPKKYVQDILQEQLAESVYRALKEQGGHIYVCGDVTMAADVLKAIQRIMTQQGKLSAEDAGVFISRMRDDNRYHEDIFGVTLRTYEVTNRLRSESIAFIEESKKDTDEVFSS
T3 sequence (P35228 whole entry): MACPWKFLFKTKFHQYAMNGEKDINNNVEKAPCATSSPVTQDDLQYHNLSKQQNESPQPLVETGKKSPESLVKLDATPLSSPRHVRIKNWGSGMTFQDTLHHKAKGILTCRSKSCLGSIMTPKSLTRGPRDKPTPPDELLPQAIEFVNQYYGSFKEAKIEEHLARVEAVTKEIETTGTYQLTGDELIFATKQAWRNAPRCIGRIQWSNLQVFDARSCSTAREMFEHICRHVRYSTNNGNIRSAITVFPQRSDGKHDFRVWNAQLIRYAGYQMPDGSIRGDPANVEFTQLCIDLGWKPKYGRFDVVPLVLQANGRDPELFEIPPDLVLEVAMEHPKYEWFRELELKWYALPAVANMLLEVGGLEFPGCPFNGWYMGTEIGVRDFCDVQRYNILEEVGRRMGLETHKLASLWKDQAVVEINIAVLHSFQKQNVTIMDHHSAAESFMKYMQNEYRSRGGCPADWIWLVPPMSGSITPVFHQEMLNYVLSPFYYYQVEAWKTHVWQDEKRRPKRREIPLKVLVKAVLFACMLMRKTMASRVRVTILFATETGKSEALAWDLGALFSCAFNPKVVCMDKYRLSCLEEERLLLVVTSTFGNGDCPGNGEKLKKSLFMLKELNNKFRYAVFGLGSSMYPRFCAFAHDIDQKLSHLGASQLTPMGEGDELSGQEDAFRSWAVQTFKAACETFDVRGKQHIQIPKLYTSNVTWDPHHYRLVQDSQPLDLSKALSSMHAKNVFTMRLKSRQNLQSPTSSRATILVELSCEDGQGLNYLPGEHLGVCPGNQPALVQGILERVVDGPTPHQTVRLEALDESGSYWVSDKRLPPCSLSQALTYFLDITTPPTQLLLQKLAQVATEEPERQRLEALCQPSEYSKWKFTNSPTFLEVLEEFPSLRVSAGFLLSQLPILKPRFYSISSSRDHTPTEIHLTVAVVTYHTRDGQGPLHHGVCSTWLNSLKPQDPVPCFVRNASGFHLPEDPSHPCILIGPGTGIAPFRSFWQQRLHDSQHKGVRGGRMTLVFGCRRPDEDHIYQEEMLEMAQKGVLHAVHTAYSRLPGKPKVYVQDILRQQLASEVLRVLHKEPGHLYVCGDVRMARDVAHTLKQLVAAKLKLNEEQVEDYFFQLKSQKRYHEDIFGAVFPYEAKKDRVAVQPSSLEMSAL

| SMILES | inhibition [1] | IC50 [2] | IC50 [3] | IC50 [4] | Ratio IC50 [5] | IC50 [6] | inhibition [7] | inhibition [8] | inhibition [9] |
| --- | --- | --- | --- | --- | --- | --- | --- | --- | --- |
| N#Cc1ccc(C(=O)N2CCC3(CC2)N=C(N)c2c(F)ccc(F)c2N3)cn1 | < 15% |  |  |  |  |  |  |  |  |
| CN(Cc1cc(Cl)ccc1C#N)C1CCNCC1 |  | 1100 nM | 330 nM | 350 nM | 3 | 5900 nM |  |  |  |
| CC(C)CN(Cc1cc(Cl)ccc1C#N)[C@H]1CCCN(C)C1 | 0% |  | 720 nM | 6500 nM | > 50 | 320 nM |  |  |  |
| CN(Cc1cc(Cl)ccc1C#N)C1CCCNCC1 (configuration not stated) |  | 4400 nM | 660 nM | 1200 nM | 7 |  | 31% |  |  |
| CN1CCC(N(C)Cc2cc(Cl)ccc2[N+](=O)[O-])CC1 |  | 180 nM | 90 nM | 80 nM | 2 | 1100 nM |  |  |  |
| CC(C)N(Cc1cc(Cl)ccc1C#N)C1CCNCC1 |  | 570 nM | 32 nM | 190 nM | 18 | 380 nM |  |  |  |
| CC(C)CN(Cc1cc(Cl)ccc1C#N)C1CCNCC1 | 20% |  | 390 nM | 1900 nM | > 25 | 570 nM |  |  |  |
| CN1CCC(N(C)Cc2cc(Cl)ccc2C#N)CC1 |  | 770 nM | 290 nM | 540 nM | 3 | 3700 nM |  |  |  |
| CN(Cc1cc(Cl)ccc1C#N)C1CCN(CC2CC2)CC1 |  | 860 nM | 250 nM | 530 nM | 3 | 3500 nM |  |  |  |
| CN(Cc1cc(Cl)ccc1C#N)C1CCCNC1 (configuration not stated) |  | 983 nM | 180 nM | 190 nM | 5 | 4400 nM |  |  |  |
| COc1ccc(C#N)c(CN(C)C2CCN(C)CC2)c1 |  |  | 5100 nM |  |  |  | < 15% |  |  |
| N#Cc1ccc(Cl)cc1CN(C1CCCC1)C1CCNCC1 | 1% |  | 1500 nM |  | > 7 | 6700 nM |  | 24% |  |
| CN1CCC(N(C)Cc2cc([N+](=O)[O-])ccc2Cl)CC1 |  |  |  |  |  |  | < 15% |  | < 15% |
| CN1CCC(N(C)Cc2ccccc2[N+](=O)[O-])CC1 |  |  |  |  |  |  | < 15% |  | < 15% |
| CN(Cc1cc(Cl)ccc1C#N)C1CCN(CCc2ccccc2)CC1 |  | 220 nM | 300 nM | 150 nM | 1 | 3300 nM |  |  |  |
| CC(C)CN(Cc1cc(Cl)ccc1C#N)[C@H]1CCCNC1 | 0% |  | 330 nM | 5300 nM | > 25 | 570 nM |  |  |  |
| CC(C)CN1CCC(N(C)Cc2cc(Cl)ccc2C#N)CC1 |  | 540 nM | 400 nM | 600 nM | 1 | 3200 nM |  |  |  |
| CCCCN1CCC(N(C)Cc2cc(Cl)ccc2C#N)CC1 |  | 680 nM | 340 nM | 420 nM | 2 | 3800 nM |  |  |  |
